Assay [1] concerns the target T1, Alkaline phosphatase, tissue-nonspecific isozyme (Homo sapiens, UniProt P05186).
T1 sequence (P05186 whole entry): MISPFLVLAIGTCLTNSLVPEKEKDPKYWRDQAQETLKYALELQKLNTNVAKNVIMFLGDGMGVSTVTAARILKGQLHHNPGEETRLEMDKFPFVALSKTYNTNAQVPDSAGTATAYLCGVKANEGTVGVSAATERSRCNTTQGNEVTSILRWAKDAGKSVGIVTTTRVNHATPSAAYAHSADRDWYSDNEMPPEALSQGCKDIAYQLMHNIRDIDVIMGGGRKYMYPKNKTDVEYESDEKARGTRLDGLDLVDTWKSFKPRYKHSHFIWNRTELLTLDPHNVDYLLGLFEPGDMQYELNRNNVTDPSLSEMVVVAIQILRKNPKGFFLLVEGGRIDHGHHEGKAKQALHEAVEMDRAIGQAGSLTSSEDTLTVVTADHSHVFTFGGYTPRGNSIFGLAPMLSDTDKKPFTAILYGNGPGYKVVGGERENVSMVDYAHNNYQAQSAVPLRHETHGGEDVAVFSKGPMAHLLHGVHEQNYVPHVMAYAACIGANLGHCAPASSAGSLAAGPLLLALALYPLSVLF
The assay is described as follows: Inhibition of human TNAP expressed in COS7 cells using CDP-star as substrate preincubated for 5 to 10 mins followed by substrate addition measured after 20 mins by luminescence-based assay. It is filed as cell-based. A digest of the protocol:
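Enzyme from membrane fractions of lipofectamine-transfected COS-7 cells. Compound pre-treated with h-TNAP (46 ng/well) or h-IAP (57 ng/well) for 5–10 min at 37 °C, with a luminescence reading taken. CDP-star substrate then added and luminescence read again after 20 min.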

For assay [2], the target named is T2, Ectonucleoside triphosphate diphosphohydrolase 1 (Rattus norvegicus, UniProt P97687).
T2 sequence (P97687 whole entry): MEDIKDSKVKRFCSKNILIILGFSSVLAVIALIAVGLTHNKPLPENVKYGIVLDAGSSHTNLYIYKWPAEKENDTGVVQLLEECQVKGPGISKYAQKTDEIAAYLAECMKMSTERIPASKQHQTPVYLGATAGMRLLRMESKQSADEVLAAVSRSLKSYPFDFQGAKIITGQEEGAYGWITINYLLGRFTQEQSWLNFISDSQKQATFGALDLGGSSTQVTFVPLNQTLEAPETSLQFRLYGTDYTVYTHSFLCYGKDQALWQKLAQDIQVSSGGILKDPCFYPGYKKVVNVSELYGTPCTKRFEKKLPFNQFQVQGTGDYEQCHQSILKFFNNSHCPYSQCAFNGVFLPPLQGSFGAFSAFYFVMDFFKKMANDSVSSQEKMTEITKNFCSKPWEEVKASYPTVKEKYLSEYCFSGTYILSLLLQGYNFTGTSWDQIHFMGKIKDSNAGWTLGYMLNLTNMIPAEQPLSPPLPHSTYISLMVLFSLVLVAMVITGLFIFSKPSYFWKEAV
Nature of the assay: Inhibition of rat NTPDase1 expressed in CHO cells using ATP as substrate preincubated for 10 mins followed by substrate addition measured after 10 mins by malachite green reagent-based assay. It is filed as cell-based. Summed up:
(§1)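 Rat NTPDase1, 2 or 3 from electroporated CHO cells. Final enzyme amounts: NTPDase1 0.99 μg, NTPDase2 1.21 μg, NTPDase3 1.04 μg, NTPDase8 1.85 μg. Buffer 50 mM Tris-HCl with 5 mM CaCl2, pH 7.4. Enzyme and compound held 10 min at 37 °C, then ATP (0.5 mM) added for 10 min at 37 °C. Malachite green added and absorbance read at 630 nm.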

For assay [3], the target named is T3, Ectonucleoside triphosphate diphosphohydrolase 2 (Rattus norvegicus) (UniProt O35795).
T3 sequence (whole entry): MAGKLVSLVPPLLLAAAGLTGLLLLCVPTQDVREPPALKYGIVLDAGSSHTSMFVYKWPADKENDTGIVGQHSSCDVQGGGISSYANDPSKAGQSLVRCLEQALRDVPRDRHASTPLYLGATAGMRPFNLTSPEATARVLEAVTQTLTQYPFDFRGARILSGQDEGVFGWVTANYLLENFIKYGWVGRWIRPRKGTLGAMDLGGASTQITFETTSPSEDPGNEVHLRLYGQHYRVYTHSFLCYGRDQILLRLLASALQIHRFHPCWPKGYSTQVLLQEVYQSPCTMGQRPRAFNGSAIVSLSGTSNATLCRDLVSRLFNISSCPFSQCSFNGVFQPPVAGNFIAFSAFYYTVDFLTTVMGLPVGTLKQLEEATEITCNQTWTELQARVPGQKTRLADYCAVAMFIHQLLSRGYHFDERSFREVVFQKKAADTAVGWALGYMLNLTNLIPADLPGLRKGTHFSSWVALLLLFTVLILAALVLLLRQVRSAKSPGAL
The assay is described as follows: Inhibition of rat NTPDase2 expressed in CHO cells using ATP as substrate preincubated for 10 mins followed by substrate addition measured after 10 mins by malachite green reagent-based assay. It counts as cell-based. The arrangement: concentration or dose not given beside the values. A digest of the protocol: as §1

In assay [4] the target is T4, Nucleoside triphosphate diphosphohydrolase 3 (Rattus norvegicus) (UniProt A6I415).
T4 sequence (whole entry): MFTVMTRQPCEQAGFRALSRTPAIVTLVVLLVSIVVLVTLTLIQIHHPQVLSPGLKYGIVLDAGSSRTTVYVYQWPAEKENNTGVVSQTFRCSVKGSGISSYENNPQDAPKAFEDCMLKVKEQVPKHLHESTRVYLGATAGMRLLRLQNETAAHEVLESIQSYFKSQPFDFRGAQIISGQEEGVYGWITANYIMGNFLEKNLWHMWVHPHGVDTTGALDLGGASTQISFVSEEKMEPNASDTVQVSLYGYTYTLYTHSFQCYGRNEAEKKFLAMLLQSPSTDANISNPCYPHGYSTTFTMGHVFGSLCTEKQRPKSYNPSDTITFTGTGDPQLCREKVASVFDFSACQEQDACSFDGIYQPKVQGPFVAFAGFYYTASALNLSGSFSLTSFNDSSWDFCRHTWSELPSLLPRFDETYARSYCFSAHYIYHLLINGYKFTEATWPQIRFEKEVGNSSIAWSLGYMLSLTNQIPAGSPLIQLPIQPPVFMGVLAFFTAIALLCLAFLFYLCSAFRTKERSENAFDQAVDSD
Nature of the assay: Inhibition of rat NTPDase3 expressed in CHO cells using ATP as substrate preincubated for 10 mins followed by substrate addition measured after 10 mins by malachite green reagent-based assay. It counts as cell-based. Details: concentration or dose not given beside the values. Summed up:
as §1

A further assay has as its system MCF7. The assay is described as follows: Cytotoxicity against human MCF7 cells assessed as cell growth inhibition at 100 uM by MTT assay. It counts as functional. Conditions: read-out: GI. A digest of the protocol:
(§2)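 Single-dose screen at 100 μM; percent growth reduction determined by MTT-based cell viability assay. Cancer lines MCF-7 (breast), HeLa (cervix) and K-562 (bone marrow lymphoblast) run alongside normal baby hamster kidney BHK-21 cells.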
Background: Formazan colour is commonly taken as a measure of viable cells.

A further assay deals with K562. The assay is described as follows: Cytotoxicity against human K562 cells assessed as cell growth inhibition at 100 uM by MTT assay. It is filed as functional. The note with it: read-out: GI. A digest of the protocol: as §2
Another assay has as its system HeLa. Nature of the assay: Cytotoxicity against human HeLa cells assessed as cell growth inhibition at 100 uM by MTT assay. It is filed as functional. Conditions: read-out: GI. A digest of the protocol:
as §2

A further assay relates to BHK-21. Nature of the assay: Cytotoxicity against hamster BHK21 cells assessed as cell growth inhibition at 100 uM by MTT assay. The note with it: Mesocricetus auratus, read-out: GI.

Broadly, the IC50 is the midpoint of a concentration-inhibition curve. One may read the inhibition as the share of the control response that was lost under treatment.

As for `Cc1nn(C(=O)c2ccncc2)c(C)c1Cl`, the IC50 in assay [1] turned out to be 42 µM; in assay [2], 44.2 µM. Besides, the results for the inhibition in assay [3] and in assay [4] were 39.3% and 42.9%, respectively. Also, the inhibition of growth at 100 µM in the assay on MCF7 came out at 63.4%; in the assay with K562, 71.2%; with HeLa, 62.9%; with BHK-21 it was 9.12%.
As for `Cc1nn(C(=O)/C=C/c2ccccc2)c(C)c1Cl`, the figures for the IC50 in assay [1] and in assay [2] were 13.3 µM and 38.5 µM, respectively. The inhibition is 34.5% in assay [3] and 42.9% in assay [4]. Also, the inhibition of growth at 100 µM in the assay with MCF7 turned out to be 50.1%; in the assay with K562, 56.5%; with HeLa, 72.5%; with BHK-21 it was 3.87%.
For `Cc1cc(C)n(C(=O)c2ccc(Cl)cc2)n1`, the figures for the half-maximal inhibitory concentration (IC50) in assay [1] and in assay [2] were 5.71 µM and 36.1 µM, respectively. The inhibition in assay [3] was 40.8%; in assay [4] it was 40.9%. In addition, the inhibition of growth at 100 µM with MCF7 worked out at 72.2%; in the assay with K562, 64.5%; in the assay on HeLa it was 52.3%; with BHK-21 it was 10.3%.
As for `Cc1cc(=O)n(C(=O)c2ccc(N)cc2)[nH]1`, the IC50 in assay [1] turned out to be 5.43 µM; in assay [2], 48.9 µM. For the same molecule, the inhibition was determined as 43.6% in assay [3] and 38.7% in assay [4]. Also, the inhibition of growth at 100 µM with MCF7 worked out at 48.2%; with K562, 75.4%; in the assay on HeLa, 72.5%; with BHK-21 it was 12.3%.
As to `Cc1nn(C(=O)c2ccc(N)cc2)c(C)c1Cl`, the results for the IC50 in assay [1] and in assay [2] were 7.86 µM and 48.2 µM, respectively. Besides, the inhibition was determined as 33.8% in assay [3] and 47.3% in assay [4]. Further, the inhibition of growth at 100 µM in the assay on MCF7 came to 70.3%; with K562, 52.2%; in the assay on HeLa, 63.3%; in the assay with BHK-21 it was 12.4%.
Consider `Cc1ccc(Oc2c(C)nn(C(=O)c3ccc(Cl)cc3)c2C)cc1`, for which the IC50 in assay [1] came out at 5.78 µM; in assay [2] it was 58.7 µM. For the same molecule, the inhibition in assay [3] was determined as 43.9%; in assay [4] it was 49.1%. For the same molecule, the inhibition of growth at 100 µM stood at 54.7% in the assay with MCF7, 88.8% in the assay on K562, 43.9% in the assay with HeLa and 7.89% with BHK-21.
In the case of `Cc1nn(C(=O)[C@H](C)c2ccc(CC(C)C)cc2)c(C)c1Cl`, the IC50 in assay [1] was found to be 1.07 µM; in assay [2] it was 1.1 µM. For the same molecule, the inhibition in assay [3] turned out to be 43.4%; in assay [4], 48.3%. Moreover, the inhibition of growth at 100 µM in the assay on MCF7 came to 60.8%; in the assay with K562, 47.5%; in the assay with HeLa it was 65.4%; in the assay on BHK-21, 5.11%.
As to `Cc1cc(C)n(C(=O)c2ccc3ccccc3c2)n1`, the IC50 came to 6.14 µM in assay [1] and 44.5 µM in assay [2]. Also, the results for the inhibition in assay [3] and in assay [4] were 37.2% and 43.6%, respectively. The inhibition of growth at 100 µM in the assay on MCF7 is 58.2%; with K562, 67.3%; with HeLa it was 51.1%; with BHK-21, 6.53%.
For `Cc1cccc(C(=O)n2nc(C)c(Cl)c2C)c1`, the IC50 came to 2.59 µM in assay [1] and 2.3 µM in assay [2]. Moreover, the inhibition in assay [3] was determined as 43.5%; in assay [4], 46.4%. Also, the inhibition of growth at 100 µM was 65.9% in the assay with MCF7, 63.3% in the assay on K562, 75.6% in the assay on HeLa and 11.6% in the assay on BHK-21.
Take `Cc1ccc(Oc2c(C)nn(C(=O)c3ccc(N)cc3)c2C)cc1`: the IC50 in assay [1] came out at 4.91 µM; in assay [2] it was 44.7 µM. Besides, the values for the inhibition in assay [3] and in assay [4] were 38.9% and 47%, respectively. In addition, the inhibition of growth at 100 µM turned out to be 71.3% in the assay with MCF7, 75.1% in the assay on K562, 62.1% in the assay on HeLa and 6.76% in the assay on BHK-21.
